Test results reported in ChEMBL document CHEMBL4261600 (Eur J Med Chem, 2018).

Tests used:
OCI-AML-3 = experiment: Antiproliferative activity against human OCI-AML3 cells after 72 hrs by Celltiter-Glo assay; assay type: functional; conditions: OCI-AML-3, 72 h
Summary of the method: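 Cells seeded at 3000/well in 96-well plates, exposed to serially diluted compound for 72 h at 37 °C, 5% CO2. Viability read by CellTiter-Glo luminescence and normalized to DMSO control. GI50 derived from curve fit, mean of three independent measurements. Culture media: DMEM/10% FBS for adherent lines; IMDM for MV4-11 and MEC-1/2; RPMI 1640 for suspension lines and CHL.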

[1] = AUC (0 to t) in mouse at 3 mg/kg, iv by LC-MS/MS analysis; assay type: ADME, organism-based; conditions: in vivo
Summary of the method: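 Non-compartmental PK. Male SD rats 190-210 g, mice and beagle dogs acclimatized one week, fasted 12 h with water, split into iv and po groups (mice 48, rats 6, dogs 6). iv 3/3/2 mg/kg (mice/rats/dogs); po 10/20/10 mg/kg; vehicle DMSO in 5% glucose water. Blood at 2 or 5 to 720 min; plasma protein-precipitated with methanol, caffeine internal standard, LC-MS/MS.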

[2] = target: Tyrosine-protein kinase ABL2 (Homo sapiens) (UniProt P42684); experiment: Binding affinity to wild-type human ABL2 (A248 to G542 residues) expressed in bacterial expression system assessed as remaining unbound target protein level at 1000 nM by Kinomescan method relative to control
Summary of the method: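 KINOMEscan competitive binding profile at 1 μM inhibitor. Remaining target binding reported as percent of DMSO control.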

[3] = target: Mitogen-activated protein kinase kinase kinase 6 (Homo sapiens) (UniProt O95382); experiment: Binding affinity to wild-type human partial length ASK2 (M278 to R972 residues) expressed in mammalian expression system assessed as remaining unbound target protein level at 1000 nM by Kinomescan method relative to control
Summary of the method: (§1)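 KINOMEscan competition binding profile across a panel of 468 kinases and mutants, with the inhibitor tested at a single concentration of 1 μM. Binding is reported as percent of control, meaning signal relative to a DMSO control.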

[4] = test system: Serine/threonine-protein kinase B-raf (Homo sapiens), P15056 [V600E]; experiment: Binding affinity to human partial length BRAF V600E mutant (S429 to E741 residues) expressed in mammalian expression system assessed as remaining unbound target protein level at 1000 nM by Kinomescan method relative to control
Summary of the method: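 KINOMEscan competition-binding profiling across the panel of 468 kinases and mutants, with inhibitor tested at 1 μM. Binding is expressed as percent of control, with DMSO as the reference control.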

[5] = target: Calcium/calmodulin-dependent protein kinase type 1 (Homo sapiens) (UniProt Q14012); experiment: Binding affinity to wild-type human full length CAMK1 (M1 to L370 residues) expressed in bacterial expression system assessed as remaining unbound target protein level at 1000 nM by Kinomescan method relative to control
Summary of the method: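 Single-point competition binding screen across a panel of 468 kinases and mutants, with the inhibitor at 1 μM. Binding is read out as percent of a DMSO control, and targets below 1 percent control were classed as strong binders.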

[6] = target: Cyclin-dependent kinase 11B (Homo sapiens, UniProt P21127); experiment: Binding affinity to wild-type human partial length CDK11 (M1 to N360 residues) expressed in bacterial expression system assessed as […] at 1000 nM after 1 hr by Kinomescan method relative to control
[7] = target: Citron Rho-interacting kinase (Homo sapiens) (UniProt O14578); experiment: Binding affinity to wild-type human partial length CIT (M68 to E432 residues) expressed in bacterial expression system assessed as remaining unbound target protein level at 1000 nM by Kinomescan method relative to control; summary of the method: as §1
[8] = target: Dual specificity tyrosine-phosphorylation-regulated kinase 2 (Homo sapiens) (UniProt Q92630); experiment: Binding affinity to wild-type human full length DYRK2 (M1 to S528 residues) expressed in mammalian expression system assessed as remaining unbound target protein level at 1000 nM by Kinomescan method relative to control; summary of the method: as §1
Chain of Dual specificity tyrosine-phosphorylation-regulated kinase 2 (Homo sapiens) (Q92630 whole entry, the tested form may be a part): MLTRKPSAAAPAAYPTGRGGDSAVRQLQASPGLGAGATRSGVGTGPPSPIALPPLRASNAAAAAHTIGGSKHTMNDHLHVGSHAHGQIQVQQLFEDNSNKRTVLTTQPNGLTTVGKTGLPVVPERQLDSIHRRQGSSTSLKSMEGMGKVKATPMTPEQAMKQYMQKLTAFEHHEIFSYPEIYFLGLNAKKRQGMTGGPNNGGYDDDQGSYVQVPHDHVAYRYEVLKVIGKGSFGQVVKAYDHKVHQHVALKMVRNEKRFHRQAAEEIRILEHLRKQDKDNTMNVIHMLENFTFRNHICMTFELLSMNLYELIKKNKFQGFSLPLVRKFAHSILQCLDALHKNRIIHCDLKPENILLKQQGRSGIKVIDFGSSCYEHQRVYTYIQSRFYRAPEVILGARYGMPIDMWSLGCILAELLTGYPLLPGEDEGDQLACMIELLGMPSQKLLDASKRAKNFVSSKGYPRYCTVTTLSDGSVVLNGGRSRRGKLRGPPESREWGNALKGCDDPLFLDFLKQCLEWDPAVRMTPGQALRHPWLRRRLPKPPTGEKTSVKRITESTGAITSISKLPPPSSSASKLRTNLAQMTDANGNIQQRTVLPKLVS

[9] = target: Mitogen-activated protein kinase 7 (Homo sapiens) (UniProt Q13164); experiment: Binding affinity to wild-type human partial length ERK5 (M1 to A409 residues) expressed in bacterial expression system assessed as remaining unbound target protein level at 1000 nM by Kinomescan method relative to control
[10] = target: Tyrosine-protein kinase Fer (Homo sapiens) (UniProt P16591); experiment: Binding affinity to wild-type human partial length FER (S542 to T822 residues) expressed in bacterial expression system assessed as remaining unbound target protein level at 1000 nM by Kinomescan method relative to control
[11] = target: Homeodomain-interacting protein kinase 2 (Homo sapiens) (UniProt Q9H2X6); experiment: Binding affinity to wild-type human partial length HIPK2 (M153 to S564 residues) expressed in mammalian expression system assessed as remaining unbound target protein level at 1000 nM by Kinomescan method relative to control
Chain of Homeodomain-interacting protein kinase 2 (Homo sapiens) (Q9H2X6 whole entry, looked up, the tested form may be a part): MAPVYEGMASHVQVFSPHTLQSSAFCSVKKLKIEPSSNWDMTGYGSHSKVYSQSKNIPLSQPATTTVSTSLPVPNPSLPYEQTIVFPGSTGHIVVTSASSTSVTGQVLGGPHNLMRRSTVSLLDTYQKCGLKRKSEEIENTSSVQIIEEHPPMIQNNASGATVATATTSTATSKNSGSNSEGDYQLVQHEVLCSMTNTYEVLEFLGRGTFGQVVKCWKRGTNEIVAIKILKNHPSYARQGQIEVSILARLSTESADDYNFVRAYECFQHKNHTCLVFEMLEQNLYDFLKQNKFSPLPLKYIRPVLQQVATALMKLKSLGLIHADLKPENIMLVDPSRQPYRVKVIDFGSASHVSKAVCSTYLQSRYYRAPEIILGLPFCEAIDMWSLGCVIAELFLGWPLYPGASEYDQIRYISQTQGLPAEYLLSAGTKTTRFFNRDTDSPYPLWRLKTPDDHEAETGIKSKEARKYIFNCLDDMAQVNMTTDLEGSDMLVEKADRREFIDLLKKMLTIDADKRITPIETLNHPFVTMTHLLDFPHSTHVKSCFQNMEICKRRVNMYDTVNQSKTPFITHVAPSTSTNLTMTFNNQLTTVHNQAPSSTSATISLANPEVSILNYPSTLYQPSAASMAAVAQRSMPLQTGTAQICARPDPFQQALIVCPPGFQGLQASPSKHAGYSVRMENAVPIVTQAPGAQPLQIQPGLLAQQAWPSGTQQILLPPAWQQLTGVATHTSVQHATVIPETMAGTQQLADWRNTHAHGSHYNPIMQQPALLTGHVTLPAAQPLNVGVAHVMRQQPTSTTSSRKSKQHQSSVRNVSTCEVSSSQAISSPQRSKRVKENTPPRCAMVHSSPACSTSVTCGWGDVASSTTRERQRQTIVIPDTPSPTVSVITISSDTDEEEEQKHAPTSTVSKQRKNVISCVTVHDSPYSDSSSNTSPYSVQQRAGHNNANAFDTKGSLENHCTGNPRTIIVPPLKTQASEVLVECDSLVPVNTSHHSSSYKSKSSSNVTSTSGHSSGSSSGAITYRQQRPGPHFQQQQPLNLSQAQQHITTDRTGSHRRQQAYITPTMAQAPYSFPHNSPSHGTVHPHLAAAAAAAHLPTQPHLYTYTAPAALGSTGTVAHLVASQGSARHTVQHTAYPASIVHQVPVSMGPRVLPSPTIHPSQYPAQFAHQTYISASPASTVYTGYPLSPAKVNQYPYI
Summary of the method: (§2)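 KINOMEscan binding panel of 468 kinases/mutants. Inhibitor was tested at a single concentration of 1 μM. Binding is reported as percent of control, defined relative to a DMSO control.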

[12] = target: Serine/threonine-protein kinase LATS2 (Homo sapiens) (UniProt Q9NRM7); experiment: Binding affinity to wild-type human partial length LATS2 (Q641 to V1088 residues) expressed in mammalian expression system assessed as remaining unbound target protein level at 1000 nM by Kinomescan method relative to control
[13] = target: Tyrosine-protein kinase Lck (Homo sapiens) (UniProt P06239); experiment: Binding affinity to wild-type human partial length LCK (R207 to P509 residues) expressed in bacterial expression system assessed as remaining unbound target protein level at 1000 nM by Kinomescan method relative to control; summary of the method: as §2
[14] = target: Phosphatidylinositol 4-phosphate 3-kinase C2 domain-containing subunit beta (Homo sapiens) (UniProt O00750); experiment: Binding affinity to wild-type human partial length PIK3C2B (M1 to L1634 residues) expressed in mammalian expression system assessed as remaining unbound target protein level at 1000 nM by Kinomescan method relative to control
[15] = target: Phosphatidylinositol 5-phosphate 4-kinase type-2 gamma (Homo sapiens) (UniProt Q8TBX8); experiment: Binding affinity to wild-type human partial length PIP5K2C (M1 to A421 residues) expressed in mammalian expression system assessed as remaining unbound target protein level at 1000 nM by Kinomescan method relative to control
Chain of Phosphatidylinositol 5-phosphate 4-kinase type-2 gamma (Homo sapiens) (Q8TBX8 whole entry, the tested form may be a part): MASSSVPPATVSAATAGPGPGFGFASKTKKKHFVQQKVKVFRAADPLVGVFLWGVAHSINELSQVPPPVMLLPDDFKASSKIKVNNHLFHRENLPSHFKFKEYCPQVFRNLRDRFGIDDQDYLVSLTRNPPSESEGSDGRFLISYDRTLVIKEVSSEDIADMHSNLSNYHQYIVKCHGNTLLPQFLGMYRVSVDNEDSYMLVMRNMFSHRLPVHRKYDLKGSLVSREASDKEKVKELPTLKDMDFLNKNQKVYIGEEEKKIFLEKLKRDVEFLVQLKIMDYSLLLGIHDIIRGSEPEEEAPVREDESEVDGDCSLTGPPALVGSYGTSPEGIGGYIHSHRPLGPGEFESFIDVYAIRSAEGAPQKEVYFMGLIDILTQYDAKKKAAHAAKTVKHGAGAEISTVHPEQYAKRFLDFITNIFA

[16] = target: Ribosomal protein S6 kinase alpha-4 (Homo sapiens) (UniProt O75676); experiment: Binding affinity to wild-type human partial length N-terminal RPS6KA4 kinase domain 1 expressed in bacterial expression system assessed as remaining unbound target protein level at 1000 nM by Kinomescan method relative to control
[17] = target: Tyrosine-protein kinase Srms (Homo sapiens) (UniProt Q9H3Y6); experiment: Binding affinity to wild-type human partial length SRMS (L208 to P488 residues) expressed in mammalian expression system assessed as remaining unbound target protein level at 1000 nM by Kinomescan method relative to control
Chain of Tyrosine-protein kinase Srms (Homo sapiens) (Q9H3Y6 whole entry, the tested form may be a part): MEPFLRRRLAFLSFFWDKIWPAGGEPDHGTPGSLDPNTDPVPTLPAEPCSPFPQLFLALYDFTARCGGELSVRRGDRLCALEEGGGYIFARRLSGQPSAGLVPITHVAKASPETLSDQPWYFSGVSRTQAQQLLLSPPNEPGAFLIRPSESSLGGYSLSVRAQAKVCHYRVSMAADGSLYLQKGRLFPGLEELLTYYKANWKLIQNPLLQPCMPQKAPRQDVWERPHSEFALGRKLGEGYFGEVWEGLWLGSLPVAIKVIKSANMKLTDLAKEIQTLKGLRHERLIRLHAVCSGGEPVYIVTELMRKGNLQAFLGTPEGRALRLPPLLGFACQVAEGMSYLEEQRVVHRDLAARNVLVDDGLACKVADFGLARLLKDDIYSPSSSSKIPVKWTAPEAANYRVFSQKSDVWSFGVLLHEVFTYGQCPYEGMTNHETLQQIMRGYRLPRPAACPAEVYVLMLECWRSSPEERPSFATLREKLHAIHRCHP

[18] = target: Serine/threonine-protein kinase WNK2 (Homo sapiens) (UniProt Q9Y3S1); experiment: Binding affinity to wild-type human partial length WNK2 (V47 to D482 residues) expressed in mammalian expression system assessed as remaining unbound target protein level at 1000 nM by Kinomescan method relative to control
Chain of Serine/threonine-protein kinase WNK2 (Homo sapiens) (Q9Y3S1 whole entry, the tested form may be a part): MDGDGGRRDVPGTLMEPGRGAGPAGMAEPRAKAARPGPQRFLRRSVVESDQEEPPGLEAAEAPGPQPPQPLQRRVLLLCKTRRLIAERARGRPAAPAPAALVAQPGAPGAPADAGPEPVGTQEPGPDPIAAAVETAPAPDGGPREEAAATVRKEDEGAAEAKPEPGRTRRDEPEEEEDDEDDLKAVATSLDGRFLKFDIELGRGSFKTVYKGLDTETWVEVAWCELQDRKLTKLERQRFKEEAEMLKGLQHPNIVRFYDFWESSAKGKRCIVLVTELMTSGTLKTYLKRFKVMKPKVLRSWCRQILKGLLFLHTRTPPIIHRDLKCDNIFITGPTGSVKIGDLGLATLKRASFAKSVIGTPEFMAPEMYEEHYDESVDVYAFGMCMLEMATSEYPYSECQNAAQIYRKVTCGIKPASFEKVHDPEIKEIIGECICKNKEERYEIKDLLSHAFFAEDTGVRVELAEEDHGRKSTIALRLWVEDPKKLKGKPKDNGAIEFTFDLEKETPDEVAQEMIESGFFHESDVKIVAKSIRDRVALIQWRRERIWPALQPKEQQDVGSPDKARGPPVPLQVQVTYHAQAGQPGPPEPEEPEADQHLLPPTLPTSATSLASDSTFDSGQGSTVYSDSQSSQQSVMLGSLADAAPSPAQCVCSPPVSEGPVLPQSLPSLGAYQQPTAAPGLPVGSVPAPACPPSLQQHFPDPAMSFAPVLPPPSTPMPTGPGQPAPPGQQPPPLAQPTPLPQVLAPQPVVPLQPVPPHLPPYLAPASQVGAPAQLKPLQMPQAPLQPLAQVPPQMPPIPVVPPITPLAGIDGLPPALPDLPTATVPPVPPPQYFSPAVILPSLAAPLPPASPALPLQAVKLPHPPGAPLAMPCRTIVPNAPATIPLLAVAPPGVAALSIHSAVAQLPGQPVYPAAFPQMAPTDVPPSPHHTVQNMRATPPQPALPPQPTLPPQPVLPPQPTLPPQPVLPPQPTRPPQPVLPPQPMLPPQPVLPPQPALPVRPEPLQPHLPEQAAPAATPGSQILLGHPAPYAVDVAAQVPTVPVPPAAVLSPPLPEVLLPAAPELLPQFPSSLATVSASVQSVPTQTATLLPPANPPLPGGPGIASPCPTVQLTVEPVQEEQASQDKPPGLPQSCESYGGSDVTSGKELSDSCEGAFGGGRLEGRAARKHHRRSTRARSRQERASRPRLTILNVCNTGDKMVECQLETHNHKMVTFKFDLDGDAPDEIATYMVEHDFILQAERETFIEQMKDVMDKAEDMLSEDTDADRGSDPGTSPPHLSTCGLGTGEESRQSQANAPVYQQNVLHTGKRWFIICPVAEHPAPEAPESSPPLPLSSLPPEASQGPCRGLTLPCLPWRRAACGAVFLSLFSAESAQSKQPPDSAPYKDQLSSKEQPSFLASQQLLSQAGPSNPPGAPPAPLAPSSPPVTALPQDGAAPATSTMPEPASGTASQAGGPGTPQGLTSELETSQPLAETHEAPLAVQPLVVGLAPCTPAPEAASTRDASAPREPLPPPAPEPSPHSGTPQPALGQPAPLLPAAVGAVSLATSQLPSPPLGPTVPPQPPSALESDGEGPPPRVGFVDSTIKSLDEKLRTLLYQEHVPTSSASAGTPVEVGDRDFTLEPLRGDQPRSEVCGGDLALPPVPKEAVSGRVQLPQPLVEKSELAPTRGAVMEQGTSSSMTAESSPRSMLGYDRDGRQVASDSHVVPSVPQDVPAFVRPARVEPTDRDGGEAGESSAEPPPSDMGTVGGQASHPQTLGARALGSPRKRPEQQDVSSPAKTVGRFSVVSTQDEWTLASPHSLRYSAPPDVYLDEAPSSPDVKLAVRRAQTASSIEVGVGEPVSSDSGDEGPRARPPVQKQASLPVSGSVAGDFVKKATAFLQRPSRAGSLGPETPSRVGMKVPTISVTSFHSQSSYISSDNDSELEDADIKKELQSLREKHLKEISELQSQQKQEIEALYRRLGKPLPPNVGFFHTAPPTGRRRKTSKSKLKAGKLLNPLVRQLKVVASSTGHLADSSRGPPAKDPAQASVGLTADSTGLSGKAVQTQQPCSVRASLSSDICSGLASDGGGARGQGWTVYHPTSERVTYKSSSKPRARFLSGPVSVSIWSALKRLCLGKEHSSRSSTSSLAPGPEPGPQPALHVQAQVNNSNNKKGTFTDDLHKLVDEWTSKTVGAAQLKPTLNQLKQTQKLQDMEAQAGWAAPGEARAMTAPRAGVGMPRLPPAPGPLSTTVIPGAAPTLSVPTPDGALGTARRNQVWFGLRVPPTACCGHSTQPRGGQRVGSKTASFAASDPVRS

SMILES: COCCN[C@H]1CC[C@H](Nc2cc(-c3csc(NCC4(C#N)CCOCC4)n3)c(Cl)cn2)CC1
- GI50 (OCI-AML-3): 6.6 nM
- AUC(0-t) [1]: 393 ng·h/mL
- Activity [2]: 77%
- Activity [3]: 86%
- Activity [4]: 91%
- Activity [5]: 89%
- Activity [6]: 100%
- Activity [7]: 23%
- Activity [8]: 5.2%
- Activity [9]: 88%
- Activity [10]: 88%
- Activity [11]: 74%
- Activity [12]: 84%
- Activity [13]: 81%
- Activity [14]: 100%
- Activity [15]: 59%
- Activity [16]: 92%
- Activity [17]: 89%
- Activity [18]: 92%
